# How the values were obtained:
# [1] = tested on: MCF7; assay: Cytotoxicity against human MCF7 cells over-expressing CYP1B1 after 48 hrs by MTT assay; type: functional, cell-based; conditions: MCF7, 48 h
# Outline: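 CYP1B1-expressing MCF-7 (MCF-7/1B1) made by exposing parental cells to 10 nM TCDD for 96 h, with daily renewal of medium containing fresh 10 nM TCDD. Standard MTT assay, 48 h exposure to docetaxel alone or combined with a CYP1B1 inhibitor (5 or 10 μM). Wells with inhibitor alone (10 μM) served as negative control. Five concentrations, four replicate wells each, three plates.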
# [2] = tested on: MCF7; assay: Cytotoxicity against human MCF7 cells after 48 hrs by MTT assay; type: functional, cell-based; conditions: MCF7, 48 h
# Outline: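 MCF-7 cells grown in RPMI-1640 with 10% FBS at 37 °C, 5% CO2 and subcultured every 3 days at 1:5. Standard MTT assay with a 48 h exposure to freshly prepared docetaxel. Five concentrations per plate, four replicate wells each, three replicate plates. Viability is percent surviving cells relative to control. IC50 is the average of three parallel experiments.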
# [3] = tested on: MCF7; assay: Resistance index, ratio of IC50 for human MCF7 cells over-expressing CYP1B1 to IC50 for human MCF7 cells; type: functional
smiles,measurement,setting,value
CC(=O)O[C@@]12CO[C@@H]1C[C@H](O)[C@@]1(C)C(=O)[C@H](O)C3=C(C)[C@@H](OC(=O)[C@H](O)[C@@H](NC(=O)OC(C)(C)C)c4ccccc4)C[C@@](O)([C@@H](OC(=O)c4ccccc4)[C@H]21)C3(C)C.O.O.O [DOCETAXEL],IC50,[1],140 µM
same,IC50,[2],27.6 µM
same,Ratio IC50,[3],5

# Reference: ChEMBL document CHEMBL3421595, “Design and Synthesis of New α-Naphthoflavones as Cytochrome P450 (CYP) 1B1 Inhibitors To Overcome Docetaxel-Resistance Associated with CYP1B1 Overexpression” (J Med Chem, 2015)
